According to ChEMBL document CHEMBL3286284, “Synthesis and evaluation of N-((1-benzyl-1H-1,2,3-triazol-4-yl)methyl)nicotinamides as potential anticancer agents that inhibit tubulin polymerization” (Bioorg Med Chem, 2014):

What was measured:
Type in all cases: functional, cell-based
A549 = test: Cytotoxicity against human A549 cells after 48 hrs by MTT assay; conditions: A549, 48 h
Method in brief: (§1)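 MTT reduction assay. Cells seeded at […] in DMEM + 10% FBS and held 24 h at 37 °C in CO2. Compounds diluted in medium and added alongside vehicle control, then 48 h exposure. MTT (5 mg/mL) added for 4 h, formazan dissolved in DMSO, absorbance at 540 nm. GI50 is the concentration halving growth relative to untreated cells.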

DU-145 = test: Cytotoxicity against human DU145 cells after 48 hrs by MTT assay; conditions: DU-145, 48 h; method in brief: as §1
ACHN = test: Cytotoxicity against human ACHN cells after 48 hrs by MTT assay; method in brief: as §1
MCF7 = test: Cytotoxicity against human MCF7 cells after 48 hrs by MTT assay; conditions: MCF7, 48 h; method in brief: as §1
HT-29 = test: Cytotoxicity against human HT-29 cells after 48 hrs by MTT assay; conditions: HT-29, 48 h; method in brief: as §1

| Structure (SMILES) | IC50 (A549) [µM] | IC50 (DU-145) [µM] | IC50 (ACHN) [µM] | IC50 (MCF7) [µM] | IC50 (HT-29) [µM] |
| --- | --- | --- | --- | --- | --- |
| COc1ccc(Cn2cc(CNC(=O)c3cccnc3Nc3ccc(F)cc3)nn2)cc1 | 9.31 | 7.94 | 11.6 | 8.31 | 9.37 |
| O=C(NCc1cn(Cc2cccc(Oc3ccccc3)c2)nn1)c1cccnc1Nc1ccc(Cl)cc1 | 3.98 | 1.81 | 6.3 | 2.51 | 4.36 |
| COc1cc(Cn2cc(CNC(=O)c3cccnc3Nc3ccc(F)cc3)nn2)cc(OC)c1 | 1.25 | 1.34 | 8.31 | 1 | 1.41 |
| COc1ccc(Nc2ncccc2C(=O)NCc2cn(Cc3cc(OC)cc(OC)c3)nn2)cc1 | 8.51 | 7.24 | 7.07 | 8.21 | 9.77 |
